The values that follow come from ChEMBL document CHEMBL1126882, “Orally active central dopamine and serotonin receptor ligands: 5-, 6-, 7-, and 8-[[trifluoromethyl)sulfonyl]oxy]-2-(di-n-propylamino)tetralins and the formation of active metabolites in vivo” (J Med Chem, 1993).

Activity calls are given as the source filed them. No cut-off for these calls is given here.

A short description of assay [1]: Effective dose for half-maximal decrease in the accumulation of 5-hydroxytryptophan (5-HTP) in reserpinized rat brain striatal area by sc administration. The format is functional. In short, it runs like this: (§1)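 Male Sprague-Dawley rats (200-300 g) got reserpine 5 mg/kg sc 18 h before. The test drug (saline) was given sc or po (po rats fasted 18 h), with NSD 1015, 30 min before decapitation. DOPA and 5-HTP in limbic, striatal and hemispheral tissue were measured by HPLC-ED. ED50 (half-maximal decrease) was taken from 4-6-dose curves, with deviation estimated graphically from SEM.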

Assay [2] is described as follows: Effective dose for half-maximal decrease in the accumulation of 5-hydroxytryptophan (5-HTP) in reserpinized rat brain hemispheral area by po administration. The format is functional. The method in brief:
as §1

Assay [3] is described as follows: Effective dose for half-maximal decrease in the accumulation of 5-hydroxytryptophan (5-HTP) in reserpinized rat brain hemispheral area by sc administration. It is filed as functional. The method in brief: as §1
The nature of assay [4]: Effective dose for half-maximal decrease in the accumulation of 5-hydroxytryptophan (5-HTP) in reserpinized rat brain limbic area by po administration. It is filed as functional. The method in brief: as §1
Assay [5] is described as follows: Effective dose for half-maximal decrease in the accumulation of 5-hydroxytryptophan (5-HTP) in reserpinized rat brain limbic area by sc administration. The format is functional. The method in brief: as §1
Assay [6] can be described thus: Effective dose for half-maximal decrease in the accumulation of 5-hydroxytryptophan (5-HTP) in reserpinized rat brain striatal area by po administration. It is filed as functional. The method in brief: as §1
Assay [7] deals with T1, 5-hydroxytryptamine receptor 1A (Rattus norvegicus, UniProt P19327).
T1 sequence (P19327 whole entry): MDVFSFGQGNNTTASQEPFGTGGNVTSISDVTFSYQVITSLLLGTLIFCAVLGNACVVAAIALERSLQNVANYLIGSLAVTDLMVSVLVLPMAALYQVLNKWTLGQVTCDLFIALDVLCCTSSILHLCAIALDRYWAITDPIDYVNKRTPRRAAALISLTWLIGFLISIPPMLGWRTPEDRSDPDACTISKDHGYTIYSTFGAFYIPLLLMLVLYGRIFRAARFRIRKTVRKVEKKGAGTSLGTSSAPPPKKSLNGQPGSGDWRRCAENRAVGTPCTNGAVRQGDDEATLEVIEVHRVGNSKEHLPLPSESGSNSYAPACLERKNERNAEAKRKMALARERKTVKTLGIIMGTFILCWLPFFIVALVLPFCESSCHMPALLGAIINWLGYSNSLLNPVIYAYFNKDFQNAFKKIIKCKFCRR
The assay can be described thus: (§2) Binding affinity against 5-hydroxytryptamine 1A receptor in homogenated rat brain tissue, using by [3H]8-OH-DPAT as radioligand. It is filed as tissue-based. In short, it runs like this:
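Rat brain homogenate was washed and preincubated in 50 mM Tris (pH 8.0) containing NaCl, CaCl2 and MgCl2, plus 10 μM pargyline. It was incubated with 1 nM [3H]-8-OH-DPAT (final) for 15 min at 37 °C, then vacuum-filtered and counted by scintillation. Nonspecific binding was defined with 10 μM 5-HT. Six drug concentrations (10⁻⁴-10⁻⁹ M) were tested, triplicate or single run. IC50 came from a semilog plot with linear regression.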

Assay [8] concerns the target T2, Dopamine receptor (Rattus norvegicus) (UniProt P25115+P19020+P30729+P18901+P61169). The assay is described as follows: Effective dose for half-maximal decrease in the accumulation of DOPA in reserpinized rat brain limbic area by po administration. It is filed as functional, organism-based. The method in brief:
as §1

The target in assay [9] is T2, Dopamine receptor (Rattus norvegicus). The assay can be described thus: Effective dose for half-maximal decrease in the accumulation of DOPA in reserpinized rat brain striatal area by po administration. It is filed as functional, organism-based. In short, it runs like this:
as §1

The target is the same in assay [10]. The assay is described as follows: Effective dose for half-maximal decrease in the accumulation of DOPA in reserpinized rat brain hemispheral area by po administration; Inactive. It is filed as functional, organism-based. The method in brief:
as §1

The target is the same in assay [11]. The assay can be described thus: Effective dose for half-maximal decrease in the accumulation of DOPA in reserpinized rat brain hemispheral area by sc administration; Inactive. It is filed as functional, organism-based. In short, it runs like this: as §1
The target is the same in assay [12]. The assay is described as follows: Effective dose for half-maximal decrease in the accumulation of DOPA in reserpinized rat brain striatal area by sc administration; Inactive. The format is functional, organism-based. The method in brief: as §1
Assay [13] shares this target. The assay is described as follows: Effective dose for half-maximal decrease in the accumulation of DOPA in reserpinized rat brain limbic area by sc administration; Inactive. It is filed as functional, organism-based. In short, it runs like this:
as §1

For assay [14], the target named is D(2) dopamine receptor (Rattus norvegicus, UniProt P61169). The assay is described as follows: Binding affinity against dopamine receptor D2 in homogenated rat brain tissue, using by [3H]spiperone as radioligand. The format is tissue-based. In short, it runs like this: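 Rat striatal membranes were prepared in 50 mM potassium phosphate (pH 7.4). They were incubated with 0.5 nM [3H]spiperone (3 mg original tissue) for 10 min at 37 °C. Specific binding was defined with 10 μM 6,7-ADTN. Six drug concentrations (10⁻⁴-10⁻⁹ M) were tested, in triplicate or in a single experiment.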

For assay [15], the system named is Rattus norvegicus. The assay can be described thus: Effective dose for half-maximal decrease in the accumulation of 5-hydroxytryptophan (5-HTP) in reserpinized rat brain hemispheral area by po administration; Inactive. It is filed as functional, organism-based. The method in brief:
as §1

Assay [16] relates to Rattus norvegicus. The assay is described as follows: Effective dose for half-maximal decrease in the accumulation of 5-hydroxytryptophan (5-HTP) in reserpinized rat brain limbic area by po administration; Inactive. It is filed as functional, organism-based. In short, it runs like this:
as §1

For assay [17], the system named is Rattus norvegicus. The assay is described as follows: Effective dose for half-maximal decrease in the accumulation of 5-hydroxytryptophan (5-HTP) in reserpinized rat brain striatal area by po administration; Inactive. The format is functional, organism-based. The method in brief: as §1
Assay [18] concerns the target T1, 5-hydroxytryptamine receptor 1A. The assay is described as §2. The format is tissue-based. In short, it runs like this:
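Rat brain homogenate was washed and preincubated in 50 mM Tris (pH 8.0) containing NaCl, CaCl2 and MgCl2, plus 10 μM pargyline. Nonspecific binding was defined with 10 μM 5-HT. Six drug concentrations (10⁻⁴-10⁻⁹ M) were tested, triplicate or single run. IC50 came from a semilog plot with linear regression.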
This is another data set of the same source.

The target in assay [19] is T2, Dopamine receptor (Rattus norvegicus). The assay can be described thus: Effective dose for half-maximal decrease in the accumulation of DOPA in reserpinized rat brain limbic area by sc administration. The format is functional, organism-based. In short, it runs like this:
as §1

The target is the same in assay [20]. The assay can be described thus: Effective dose for half-maximal decrease in the accumulation of DOPA in reserpinized rat brain striatal area by sc administration. It is filed as functional, organism-based. In short, it runs like this:
as §1

Assay [21] has the same target. The assay can be described thus: Effective dose for half-maximal decrease in the accumulation of DOPA in reserpinized rat brain hemispheral area by po administration. The format is functional, organism-based. In short, it runs like this:
as §1

The species entered for assay [22] is Rattus norvegicus. The assay can be described thus: DA agonist induced behavior was charecterised by increased locomotion, sniffing and licking.++ indicates high intensity of behavioral effect. It is filed as functional, organism-based. The method in brief:
(§3)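 Male Sprague-Dawley rats (200-300 g) given reserpine 5 mg/kg sc in the neck 18 h before testing. The test compound, in 0.9% saline, was given sc in the neck (n = 4-5). Rats were placed singly in photocell motility meters right after dosing. Counts were recorded over 30 min, alongside gross behavioural observation of 5-HT and DA signs. Statistics: ANOVA with Fischer's PLSD versus reserpine controls.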

For assay [23], the system named is Rattus norvegicus. The assay is described as follows: post-synaptic agonistic effects by increase in locomotor activity at the dose of 0.08 umol/kg, sc in reserpinized rat. The format is functional. The method in brief:
as §3

Assay [24] has as its system Rattus norvegicus. The assay is described as follows: Effective dose for half-maximal decrease in the accumulation of 5-hydroxytryptophan (5-HTP) in reserpinized rat brain striatal area by sc administration; Inactive. The format is functional, organism-based. In short, it runs like this:
as §1

The subject of assay [25] is Rattus norvegicus. The assay is described as follows: Effective dose for half-maximal decrease in the accumulation of 5-hydroxytryptophan (5-HTP) in reserpinized rat brain hemispheral area by sc administration; Inactive. It is filed as functional, organism-based. In short, it runs like this: as §1
In assay [26] the test system is Rattus norvegicus. The assay is described as follows: Effective dose for half-maximal decrease in the accumulation of 5-hydroxytryptophan (5-HTP) in reserpinized rat brain limbic area by sc administration; Inactive. It is filed as functional, organism-based. The method in brief: as §1
The species entered for assay [27] is Rattus norvegicus. The assay can be described thus: DA agonist induced behavior was charecterised by increased locomotion, sniffing and licking.+ indicates low intensity of behavioral effect. It is filed as functional, organism-based. In short, it runs like this: as §3
In assay [28] the test system is Rattus norvegicus. The assay is described as follows: post-synaptic agonistic effects by increase in locomotor activity at the dose of 2.2 umol/kg, sc in reserpinized rat. The format is functional.

Sequence of D(2) dopamine receptor (P61169 whole entry): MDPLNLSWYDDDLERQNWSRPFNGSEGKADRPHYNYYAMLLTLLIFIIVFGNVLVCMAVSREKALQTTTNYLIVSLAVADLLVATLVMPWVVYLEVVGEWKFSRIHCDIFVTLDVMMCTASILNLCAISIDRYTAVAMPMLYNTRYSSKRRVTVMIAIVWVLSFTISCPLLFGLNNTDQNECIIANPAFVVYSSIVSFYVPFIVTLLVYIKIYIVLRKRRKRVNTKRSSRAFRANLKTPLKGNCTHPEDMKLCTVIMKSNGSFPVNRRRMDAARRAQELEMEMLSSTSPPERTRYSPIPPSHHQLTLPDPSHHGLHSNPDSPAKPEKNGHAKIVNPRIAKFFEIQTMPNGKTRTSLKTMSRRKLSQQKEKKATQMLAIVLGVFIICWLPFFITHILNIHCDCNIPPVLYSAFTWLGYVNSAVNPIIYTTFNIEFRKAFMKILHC

For `CCCN(CCC)C1CCc2cccc(OC)c2C1` (centres undefined), the 50% effective dose (ED50) in assay [1] was determined as 0.3 µmol/kg; in assay [2], 2.3 µmol/kg; in assay [3] it was 0.2 µmol/kg; in assay [4], 3.2 µmol/kg; in [5], 0.3 µmol/kg; in assay [6], 3.2 µmol/kg. Moreover, the results for the ED50 in assay [8] and in [9] were 5.5 µmol/kg and 12.5 µmol/kg, respectively. For the same compound, the inhibitory constant (Ki) in assay [7] is 10 nM; in [14] it was 160 nM. In addition, the ED50 result in assay [10], in assay [11], in assay [12] and in assay [13] was “inactive” throughout.

`CCCN(CCC)C1CCc2c(O)cccc2C1` (centres undefined) [5-OH-DPAT]: the ED50 entry in [15], in assay [16], in [17], in assay [11], in assay [12] and in assay [13] was “inactive” in each case. Further, in [18], affinity was put at a Ki of 1040 nM. Also, the median effective dose (ED50) in assay [8] amounted to 0.7 µmol/kg; in assay [19], 0.01 µmol/kg; in assay [9], 0.5 µmol/kg; in [20] it was 0.01 µmol/kg; in assay [21] it was 4 µmol/kg. Besides, the Behavioral observation result in [22] is “Active”. For the same compound, in assay [23], the Counts/30 was found to be 60 min.

For `CCCN(CCC)[C@@H]1CCc2ccc(O)cc2C1`, the ED50 entry in assay [24], in assay [25] and in [26] was “inactive” throughout. In addition, the inhibitory constant (Ki) in [18] was found to be 3260 nM. The Behavioral observation result in assay [27] is “Partially active”. In addition, the Counts/30 in assay [28] is 100 counts/30 min.
